# Laboratory results reported in PubChem BioAssay.
# Activity calls are given as the source filed them.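 How the source made its calls, unless noted: active means fluorescence slope after compound addition differing from the mean of all tested samples at 99.7% confidence, mostly higher but some lower; inactive means the rest.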
# Key:
# [1] = inhibitors of TNFa-induced NFkB p65 translocation, primary screen, imaging, HUVEC, MLSMR starter and 10KST1 sets (AID 438;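 active means inhibition above 20% together with a positive visual image hit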;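 further: compound added about 3h40 before a 20 min TNFalpha stimulation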;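 on inhibition: signal is the nuclear over cytoplasmic p65 intensity ratio per well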); details: HUVEC TNFa-induced p65 nuclear translocation; cell count: measured here: nuclei count (cytotoxicity indicator), at 2.08 µM; inhibition: at 2 µM, stronger effect = higher value, 0% TNFa-plus-vehicle, 100% no-TNFa wells
# [2] = reduction of polyQ htt aggregates in cells – imaging, exon1htt(103Q)mCFP cells, high-content imaging, primary screen (AID 483;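 active means visual image review flags a hit and inhibition of aggregation exceeds 20%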;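 further: compound exposure lasted 3 days before fixation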;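 on nuclei count: percent of the per-plate median nuclei count of sample wells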); details: exon1htt(103Q)mCFP cell line, aggregate imaging, at 2 µM; inhibition of aggregation: stronger effect = higher value; nuclei count: measured here: cell count, toxicity
# [3] = endothelial E-selectin expression blockers – imaging, HUVEC, immunofluorescence, MLSMR starter and 10KST1 sets, primary screen (AID 487;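 active means visually confirmed hit in the image check and inhibition above 20%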;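 on inhibition: signal is fraction of cell area covered by stained E-selectin grains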;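 on nuclei count: 100% = median nuclei count of all wells on the same plate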); details: HUVEC TNFalpha-induced E-selectin immunofluorescence imaging, at 2 µM; inhibition: stronger effect = higher value; nuclei count: measured here: cell number, toxicity
# [4] = target: Voltage-gated potassium channel subunit beta-2 (Rattus norvegicus) (UniProt P62483); test: inhibitors of rat Kvbeta2 reductase activity – biochemical, NADPH fluorescence, primary screen (AID 622;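 active means fluorescence slope higher than the sample average by over 3 SD, cut at about -0.22 in these data, passing the limit was not always enough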;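 further: slope of raw intensity against log time taken from 70 to 1610 s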); details: recombinant KvBeta, 4-cyanobenzaldehyde reduction, at 10 µM, stronger effect = higher value
# Voltage-gated potassium channel subunit beta-2 (Rattus norvegicus), sequence (P62483 whole entry, looked up): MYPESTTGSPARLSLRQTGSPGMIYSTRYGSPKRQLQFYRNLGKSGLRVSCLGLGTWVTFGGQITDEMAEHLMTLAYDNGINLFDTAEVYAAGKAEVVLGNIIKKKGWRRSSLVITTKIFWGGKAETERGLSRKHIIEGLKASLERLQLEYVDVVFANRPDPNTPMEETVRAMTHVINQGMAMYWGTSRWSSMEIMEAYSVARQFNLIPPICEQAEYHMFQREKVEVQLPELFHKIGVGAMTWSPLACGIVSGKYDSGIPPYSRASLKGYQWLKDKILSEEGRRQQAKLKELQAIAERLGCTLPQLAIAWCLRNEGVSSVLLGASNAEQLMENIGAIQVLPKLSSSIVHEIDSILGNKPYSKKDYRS
# [5] = target: Voltage-gated potassium channel subunit beta-2 (Rattus norvegicus) (UniProt P62483); test: enhancers of rat Kvbeta2 NADPH turnover – biochemical, NADPH fluorescence, primary screen (AID 623;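 active means NADPH fluorescence slope more negative than the mean of all samples by about 3 SD, 99.7% confidence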;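 further: fluorescence intensity change per second fitted from 20 to 320 s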); details: Recombinant KvBeta, NADPH fluorescence decrease slope, 10 min; at 10 µM; stronger effect = lower value
# [6] = target: Muscarinic acetylcholine receptor M4 (Homo sapiens) (UniProt P08173); test: M4-linked GIRK flux change, two-sided – cell-based, HEK293 M4/GIRK, thallium flux, BTC-AM, M4 allosteric agonist project, primary screen (AID 625); details: at 10 µM, actives lie on both sides;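 further: thallium influx through GIRK channels coupled to M4 in HEK293 cells with BTC-AM dye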
# Muscarinic acetylcholine receptor M4 (Homo sapiens), sequence (P08173 whole entry, looked up): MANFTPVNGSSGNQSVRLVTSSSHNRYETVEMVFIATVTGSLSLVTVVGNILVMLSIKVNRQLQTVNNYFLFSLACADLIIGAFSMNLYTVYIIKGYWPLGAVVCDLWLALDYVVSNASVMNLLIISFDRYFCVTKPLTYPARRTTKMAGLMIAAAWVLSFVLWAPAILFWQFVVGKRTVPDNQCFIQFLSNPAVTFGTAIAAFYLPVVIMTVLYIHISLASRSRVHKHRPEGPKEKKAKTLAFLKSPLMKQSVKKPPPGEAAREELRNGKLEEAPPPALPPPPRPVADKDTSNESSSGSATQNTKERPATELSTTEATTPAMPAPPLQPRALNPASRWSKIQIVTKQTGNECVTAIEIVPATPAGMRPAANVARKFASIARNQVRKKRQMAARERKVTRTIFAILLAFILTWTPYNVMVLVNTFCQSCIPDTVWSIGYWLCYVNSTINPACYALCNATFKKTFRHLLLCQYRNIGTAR
# In short: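 Assay system: HEK293 cells with M4 receptor and GIRK channels / Controls: carbachol and DMSO controls / Schedule: 1 h dye loading, 2 min kinetic read / Technique: kinetic fluorescence with BTC-AM dye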
# [7] = blockers of RIG-like receptor reporter activation – cell-based, Sendai virus stimulus, luciferase, 10K MLSCN set, TLR/RLR signaling modifier project, primary screen (AID 602276;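 active means inhibition at or above 50% at 10 µM; inactive means inhibition below 50%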;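 further: firefly luciferase from ISG56 promoter only with Renilla not read in this screen; 0% = Sendai virus plus DMSO and 100% = medium plus DMSO without virus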); details: HEK293 RL24 IRF3 luciferase reporter, at 10 µM, stronger effect = higher value
# [8] = TLR3 IRF3 reporter activation blockers – cell-based, poly I:C stimulus, luciferase, 10K MLSCN set, primary screen (AID 602277;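 active means inhibition of the reporter signal at or above 50%; inactive means inhibition below 50%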); details: HEK293-TLR3 RL24 IRF3 luciferase reporter, at 10 µM, stronger effect = higher value
Compound,cell count [1],inhibition [1],inhibition of aggregation [2],nuclei count [2],inhibition [3],nuclei count [3],fluorescence slope [4],NADPH fluorescence slope [5],fluorescence slope [6],inhibition [7],inhibition [8]
O=c1nc(N2CCCC2)nc(Nc2ccccc2)[nH]1,478,8.9% (inactive),-12.9% (inactive),112%,-62.6% (inactive),115%,-0.559 (inactive),-4e-05 (inactive),0.00545 (inactive),3.72% (inactive),3.61% (inactive)
CC(=O)N1CCc2cc(S(=O)(=O)CCC(=O)N3CCN(c4ccccn4)CC3)ccc21,592,-2.7% (inactive),2.8% (inactive),107%,-65.1% (inactive),94.5%,-0.456 (inactive),5.1e-05 (inactive),0.0102 (inactive),-15.2% (inactive),-27.2% (inactive)
FC(F)Sc1nnc(-c2cccs2)n1-c1ccccc1,824,-5% (inactive),-10.1% (inactive),95.3%,-146% (inactive),122%,-0.532 (inactive),-3.2e-05 (inactive),0.00612 (inactive),17.7% (inactive),31% (inactive)
COc1cccc(C(c2nnnn2Cc2ccccc2)N2CCN(C(=O)c3ccco3)CC2)c1OC (stereo not drawn),414,4.3% (inactive),5% (inactive),69.9%,-195% (inactive),161%,-0.473 (inactive),-2e-05 (inactive),0.00486 (inactive),8.65% (inactive),11.2% (inactive)
COCc1cc(C)nc(SCC(=O)Nc2cccc(C)c2C)c1C#N,578,-25.9% (inactive),-17.5% (inactive),98%,-62.6% (inactive),107%,-0.432 (inactive),2.4e-05 (inactive),0.0109 (inactive),-2.58% (inactive),38.1% (inactive)
COc1ncnc2c1N=C1CC(C)(C)CC(N)=C1S2,309,0.8% (inactive),-0.2% (inactive),115%,-16.2% (inactive),115%,-0.37 (inactive),-3.5e-05 (inactive),0.00511 (inactive),13.3% (inactive),35% (inactive)
CCC(Sc1ccc2nnc(-c3ccc(F)cc3)n2n1)C(=O)OC (stereo not drawn),562,-16.6% (inactive),25.1% (inactive),117%,-73.4% (inactive),117%,-0.185 (inactive),-7e-06 (inactive),0.00751 (inactive),17.3% (inactive),19.1% (inactive)
CCCCCn1c(CN(C)Cc2ccccc2)nc2c1c(=O)n(C)c(=O)n2C,529,-12.2% (inactive),-2% (inactive),86.5%,-110% (inactive),110%,-0.46 (inactive),-9.4e-05 (inactive),0.00453 (inactive),18.2% (inactive),-3.26% (inactive)
COc1ccc(-n2nnc3c(=O)n(C/C=C/c4ccccc4)cnc32)cc1,585,-6.7% (inactive),-19% (inactive),102%,-31.4% (inactive),115%,-0.218 (inactive),-1.5e-05 (inactive),0.00695 (inactive),12.8% (inactive),7.09% (inactive)
CCOc1ccc2nc(SCC#N)c(C#N)cc2c1,430,3.1% (inactive),-3.9% (inactive),14.5%,9.9% (inactive),114%,-0.561 (inactive),-1.4e-05 (inactive),0.00501 (inactive),-56.3% (inactive),-93.9% (inactive)
Cc1cc(/C=N/n2cnnc2)c(C)n1-c1ccc(Cl)cc1Cl,485,7.6% (inactive),-10.2% (inactive),94.2%,-275% (inactive),135%,-0.294 (inactive),-3e-05 (inactive),0.00517 (inactive),17.2% (inactive),16.7% (inactive)
COc1ccc(C(=O)CSc2nnc(CNc3ccc(C)cc3C)o2)cc1,606,-4.1% (inactive),3% (inactive),101%,-136% (inactive),199%,-0.469 (inactive),-8.4e-05 (inactive),0.00401 (inactive),14.6% (inactive),11.8% (inactive)
O=C(Cn1nnc(-c2cccs2)n1)OC1CCCCC1,298,-4.7% (inactive),-0.1% (inactive),98.6%,-108% (inactive),108%,-0.547 (inactive),-9.5e-06 (inactive),0.00395 (inactive),11.6% (inactive),5.67% (inactive)
O=C(NCc1cccnc1)c1cn(CCc2ccccc2)nn1,569,-0.4% (inactive),-18.3% (inactive),98.8%,-48.9% (inactive),110%,-0.31 (inactive),-2.1e-05 (inactive),0.0065 (inactive),10.9% (inactive),16.6% (inactive)
Cc1cc(C)n(Cc2nc3ccccc3n2C)n1,451,7% (inactive),4% (inactive),100%,-24.9% (inactive),119%,-0.577 (inactive),-3.2e-05 (inactive),0.0071 (inactive),4.33% (inactive),36.3% (inactive)
O=S1(=O)C=CC(Nc2cccc(Cl)c2)C1 (stereo not drawn),682,-1% (inactive),-6.1% (inactive),97.2%,-7.5% (inactive),98.1%,-0.447 (inactive),-6.1e-05 (inactive),0.0065 (inactive),22.9% (inactive),30.3% (inactive)
CCOC(=O)N1CCC2(CC1)CC(=O)c1c(ccc3oc(C(=O)O)c(C)c13)O2,313,-4.1% (inactive),-17.7% (inactive),99%,-83.8% (inactive),105%,-0.413 (inactive),-1.7e-05 (inactive),0.00564 (inactive),0.598% (inactive),11.3% (inactive)
COc1ccc2cc(C#N)c(NC(C)C)nc2c1,481,3.6% (inactive),-25.6% (inactive),96.4%,-23.1% (inactive),108%,-0.495 (inactive),-0.000141 (inactive),0.00581 (inactive),8% (inactive),23% (inactive)
COc1ccc(CN2CC(C(=O)NCCCOC(C)C)CC2=O)cc1 (stereo not drawn),766,-12.7% (inactive),-17.1% (inactive),102%,-63.4% (inactive),122%,-0.522 (inactive),-6.3e-05 (inactive),0.00604 (inactive),-10% (inactive),-6.2% (inactive)
Cc1noc(NS(=O)(=O)c2ccc(N3C(=O)c4ccccc4C3=O)cc2)c1C,754,-11.1% (inactive),6.1% (inactive),104%,-0.4% (inactive),93.6%,-0.533 (inactive),-3.7e-05 (inactive),0.00521 (inactive),6.19% (inactive),25.2% (inactive)
CCC1c2ccc(C)n2CCN1C(=O)Nc1ccccc1OC (stereo not drawn),551,-15.9% (inactive),0.1% (inactive),112%,-63.1% (inactive),116%,-0.402 (inactive),-6.4e-05 (inactive),0.00541 (inactive),3.56% (inactive),3.42% (inactive)
COc1ccc(C2C(C#N)=C(C)NC3=C2C(=O)CC(C)(C)C3)c(OC)c1 (stereo not drawn),252,-8% (inactive),19.6% (inactive),70.9%,31.4% (inactive),96%,-0.463 (inactive),-4.1e-06 (inactive),0.00543 (inactive),15.1% (inactive),18.9% (inactive)
COc1cc(-c2nc(S(=O)(=O)c3ccccc3)c(N3CCOCC3)o2)cc(OC)c1OC,439,6% (inactive),-5.3% (inactive),108%,-286% (inactive),126%,-0.471 (inactive),-0.000303 (inactive),0.0029 (inactive),14.4% (inactive),15.3% (inactive)
O=C(CN1CCOCC1)Nc1cccc(C(=O)Nc2cccc(C(F)(F)F)c2)c1,199,4.3% (inactive),12.5% (inactive),90.7%,1.6% (inactive),89.1%,-0.574 (inactive),-6e-05 (inactive),0.0065 (inactive),7.38% (inactive),-4.66% (inactive)
Cc1ccc(-c2nnnn2CS(=O)(=O)c2ccccc2)cc1,433,-11.8% (inactive),-9.7% (inactive),114%,-19.4% (inactive),122%,-0.598 (inactive),-1.2e-05 (inactive),0.006 (inactive),16.3% (inactive),10.5% (inactive)
COC(=O)C(F)(F)Sc1c(C)[nH]c2ccccc12,699,-2.1% (inactive),13.7% (inactive),94.7%,41.7% (inactive),108%,-0.444 (inactive),-1.5e-05 (inactive),0.00468 (inactive),25.1% (inactive),27% (inactive)
CCn1c(=O)cc(SCC(=O)NCCN2CCN(Cc3ccccc3)CC2)c2ccccc21,478,4.3% (inactive),21.3% (inactive),93.3%,14.7% (inactive),108%,-0.559 (inactive),3.3e-05 (inactive),0.00537 (inactive),16.8% (inactive),47.8% (inactive)
CCSC1=NCN(CCCC(=O)O)CN1,645,10.1% (inactive),5.8% (inactive),106%,-81.7% (inactive),125%,-0.558 (inactive),-4e-05 (inactive),0.00489 (inactive),12.3% (inactive),10.3% (inactive)
